Laboratory results reported in ChEMBL document CHEMBL5661985, “In silico design of novel probes for the atypical opioid receptor MRGPRX2” (Nat Chem Biol, 2017).
Activity calls are given as the source filed them. The calls are words filed in the database; no cut-off is given here.

What was measured:
[1] = target: T1, Mas-related G-protein coupled receptor member X2 (Homo sapiens, UniProt Q96LB1); experiment: Agonist activity at N-terminal Flag-tagged human MRGPRX2 receptor expressed in tetracycline-induced FLP-IN/T-REX 293 cells assessed as increase in intracellular calcium release by FLIPR assay; type: functional, cell-based
T1 sequence (Q96LB1 whole entry): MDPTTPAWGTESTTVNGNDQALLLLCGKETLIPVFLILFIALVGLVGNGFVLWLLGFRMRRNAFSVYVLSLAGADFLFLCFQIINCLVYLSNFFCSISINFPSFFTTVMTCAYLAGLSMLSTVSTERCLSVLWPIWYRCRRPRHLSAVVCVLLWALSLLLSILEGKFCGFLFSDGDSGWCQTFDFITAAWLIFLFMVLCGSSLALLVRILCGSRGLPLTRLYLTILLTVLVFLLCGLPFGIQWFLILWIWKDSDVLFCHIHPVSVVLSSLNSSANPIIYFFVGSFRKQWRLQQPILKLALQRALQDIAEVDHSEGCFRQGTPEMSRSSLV

[2] = target: T2, Mas-related G-protein coupled receptor member X2 (Homo sapiens) (UniProt Q96LB1); experiment: Agonist activity at MRGPRX2 receptor in human LAD2 cells assessed as increase in degranulation incubated for 30 mins by beta-hexosaminidase assay; type: functional, cell-based; conditions: filed as agonist
T2 sequence (whole entry): T1 sequence (Q96LB1 whole entry)
Summary of the method: (§1)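 β-Hexosaminidase release: LAD2 cells in fresh medium 18 h, washed in Tyrode's buffer pH 7.4, 10,000 cells/well; drug (single concentration or 8-point curve) added in triplicate, 30 min 37°C; supernatant and Triton X-100 lysate each reacted with NAG in citrate pH 4.5 for 90 min 37°C, stopped with carbonate pH 10, A405; % release = released/total ×100, minus vehicle.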

[3] = target: T2, Mas-related G-protein coupled receptor member X2 (Homo sapiens); experiment: Agonist activity at MRGPRX2 receptor in human LAD2 cells assessed as increase in intracellular calcium release by FLIPR assay; type: functional, cell-based; conditions: filed as agonist
Summary of the method: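 LAD2 human mast cells seeded 50,000/well in Tyrode's buffer with calcium dye, 1 h before drug; 10 s baseline, drug added, fluorescence followed 120 s; expressed as fold calcium release over baseline; n=3 in triplicate.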

[4] = target: T2, Mas-related G-protein coupled receptor member X2 (Homo sapiens); experiment: Agonist activity at MRGPRX2 receptor in human LAD2 cells assessed as increase in degranulation incubated for 30 mins in presence of naloxone by beta-hexosaminidase assay; type: functional, cell-based; summary of the method: as §1
[5] = target: T1, Mas-related G-protein coupled receptor member X2; experiment: Agonist activity at MRGPRX2 (unknown origin) expressed in HTLA cells assessed as induction of beta-arrestin 2 recruitment incubated for 18 to 24 hrs by PRESTO-Tango assay; type: functional, cell-based
HTLA [6] = experiment: Agonist activity at MRGPRX2 E164D mutant (unknown origin) expressed in HTLA cells assessed as induction of beta-arrestin 2 recruitment incubated for 18 to 24 hrs by PRESTO-Tango assay; type: cell-based; conditions: Homo sapiens, filed as agonist, time 18-24 hrs
Summary of the method: (§2)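 β-arrestin2 recruitment by PRESTO-Tango: HTLA cells transiently transfected (calcium phosphate) with codon-optimized MRGPRX2-Tango (WT or point mutant) or MRGPRB2-Tango, plated next day 20,000 cells/well on poly-L-lysine; drug in HBSS/20 mM HEPES/0.3% BSA pH 7.4 for 18–24 h; Bright-Glo luminescence (RLU); curves n=3 in triplicate, mutants n=4 in triplicate.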

HTLA [7] = experiment: Agonist activity at MRGPRX2 D184E mutant (unknown origin) expressed in HTLA cells assessed as induction of beta-arrestin 2 recruitment incubated for 18 to 24 hrs by PRESTO-Tango assay; type: cell-based; conditions: Homo sapiens, time 18-24 hrs; summary of the method: as §2
[8] = target: T2, Mas-related G-protein coupled receptor member X2 (Homo sapiens); experiment: Agonist activity at MRGPRX2 receptor in human LAD2 cells transfected with MRGPRX2 siRNA assessed as increase in degranulation incubated for 30 mins by beta-hexosaminidase assay; type: functional, cell-based
Summary of the method: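 LAD2 cells (1.2 million/well) transfected with 25 nM MRGPRX2 siRNA pool or non-targeting pool, 72 h; 200,000 cells taken for β-hexosaminidase assay with EC80 concentration of agonist, 30 min 37°C; knockdown checked by qRT-PCR on 1 million cells; fold change % degranulation versus DMSO; two-way ANOVA with Sidak test.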

[9] = target: G-protein coupled receptor 15 (Homo sapiens) (UniProt P49685); experiment: Agonist activity at GPR15 receptor (unknown origin); type: functional
Summary of the method: (§3)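 PRESTO-Tango β-arrestin2 recruitment; HTLA cells (HEK-T stably expressing β-arrestin2-TEV and tTA-dependent luciferase) transfected by calcium phosphate with receptor-Tango construct, replated next day at 20,000 cells/well; compounds in HBSS/20 mM HEPES/0.3% BSA pH 7.4, 18–24 h; Bright-Glo luminescence after 15 min RT, read as RLU; ≥2-fold over basal scored active.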

[10] = target: Beta-1 adrenergic receptor (Homo sapiens) (UniProt P08588); experiment: Agonist activity at ADRB1 receptor (unknown origin); type: functional; summary of the method: as §3
[11] = target: 5-hydroxytryptamine receptor 1A (Homo sapiens) (UniProt P08908); experiment: Agonist activity at HTR1A receptor (unknown origin); type: functional; summary of the method: as §3
[12] = target: Prosaposin receptor GPR37 (Homo sapiens) (UniProt O15354); experiment: Agonist activity at GPR37 receptor (unknown origin); type: functional; summary of the method: as §3
[13] = target: Alpha-1B adrenergic receptor (Homo sapiens) (UniProt P35368); experiment: Agonist activity at ADRA1B receptor (unknown origin); type: functional; summary of the method: as §3
[14] = target: 5-hydroxytryptamine receptor 2A (Homo sapiens) (UniProt P28223); experiment: Agonist activity at HTR2 receptor (unknown origin); type: functional; summary of the method: as §3
[15] = target: Gastrin-releasing peptide receptor (Homo sapiens) (UniProt P30550); experiment: Agonist activity at GRPR (unknown origin); type: functional; summary of the method: as §3
[16] = target: D(4) dopamine receptor (Homo sapiens) (UniProt P21917); experiment: Agonist activity at DRD4 receptor (unknown origin); type: functional; summary of the method: as §3
[17] = target: Type-1 angiotensin II receptor (Homo sapiens) (UniProt P30556); experiment: Agonist activity at AGTR1 receptor (unknown origin); type: functional; summary of the method: as §3
[18] = target: Alpha-1A adrenergic receptor (Homo sapiens) (UniProt P35348); experiment: Agonist activity at ADRA1A receptor (unknown origin); type: functional; summary of the method: as §3
[19] = target: Alpha-2C adrenergic receptor (Homo sapiens) (UniProt P18825); experiment: Agonist activity at ADRA2C receptor (unknown origin); summary of the method: as §3
[20] = target: Pituitary adenylate cyclase-activating polypeptide type I receptor (Homo sapiens) (UniProt P41586); experiment: Agonist activity at ADCYAP1 receptor (unknown origin); summary of the method: as §3
[21] = target: Melanin-concentrating hormone receptor 2 (Homo sapiens) (UniProt Q969V1); experiment: Agonist activity at MCHR2 receptor (unknown orgini); type: functional; summary of the method: as §3
[22] = target: Muscarinic acetylcholine receptor M2 (Homo sapiens) (UniProt P08172); experiment: Agonist activity at CHRM2 receptor (unknown origin); type: functional; summary of the method: as §3
[23] = target: Lutropin-choriogonadotropic hormone receptor (Homo sapiens) (UniProt P22888); experiment: Agonist activity at LHCGR (unknown origin); type: functional; summary of the method: as §3
[24] = target: Glucose-dependent insulinotropic receptor (Homo sapiens) (UniProt Q8TDV5); experiment: Agonist activity at GPR119 receptor (unknown origin); type: functional; summary of the method: as §3
[25] = target: Proteinase-activated receptor 2 (Homo sapiens) (UniProt P55085); experiment: Agonist activity at F2R-L1 receptor (unknown origin); summary of the method: as §3
[26] = target: Alpha-1D adrenergic receptor (Homo sapiens) (UniProt P25100); experiment: Agonist activity at ADRA1D receptor (unknown origin); type: functional; summary of the method: as §3
[27] = target: Beta-3 adrenergic receptor (Homo sapiens) (UniProt P13945); experiment: Agonist activity at ADRB3 receptor (unknown origin); type: functional; summary of the method: as §3
[28] = target: Cannabinoid receptor 2 (Homo sapiens) (UniProt P34972); experiment: Agonist activity at CNR2 receptor (unknown origin); type: functional; summary of the method: as §3
[29] = target: Glucagon-like peptide 1 receptor (Homo sapiens) (UniProt P43220); experiment: Agonist activity at GLP1R (unknown origin); type: functional; summary of the method: as §3
[30] = target: T2, Mas-related G-protein coupled receptor member X2 (Homo sapiens); experiment: Agonist activity at N-terminal Flag-tagged human MRGPRX2 receptor expressed in HEK-T cells assessed as increase in intracellular calcium release by FLIPR assay; type: functional, cell-based; conditions: HEK-T cell
Summary of the method: (§4)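 FLIPR calcium: FLP-IN/T-REX HEK-293-T stable line with N-terminal FLAG codon-optimized receptor, induced 24 h with 1 μg/mL tetracycline in 1% dialyzed FBS (uninduced cells as control); FLIPR calcium dye plus 2.5 mM probenecid 1 h 37°C; 10 s baseline, then drug in HBSS/20 mM HEPES/probenecid pH 7.4, 16-point curve 10 μM to 0.003 nM; fluorescence 120 s; fold over basal, n=3 triplicate.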

[31] = target: T2, Mas-related G-protein coupled receptor member X2 (Homo sapiens); experiment: Agonist activity at N-terminal Flag-tagged human MRGPRX2 receptor expressed in tetracycline-induced HEK-T cells assessed as increase in intracellular calcium release by FLIPR assay; type: functional, cell-based; conditions: HEK-T cell, filed as agonist; summary of the method: as §4
[32] = target: T2, Mas-related G-protein coupled receptor member X2 (Homo sapiens); experiment: Agonist activity at N-terminal Flag-tagged human MRGPRX2 receptor expressed in FLP-IN/T-REX 293 cells assessed as increase in intracellular calcium release by FLIPR assay; type: functional, cell-based; conditions: filed as agonist; summary of the method: as §4

Sequence of Muscarinic acetylcholine receptor M2 (Homo sapiens) (P08172 whole entry): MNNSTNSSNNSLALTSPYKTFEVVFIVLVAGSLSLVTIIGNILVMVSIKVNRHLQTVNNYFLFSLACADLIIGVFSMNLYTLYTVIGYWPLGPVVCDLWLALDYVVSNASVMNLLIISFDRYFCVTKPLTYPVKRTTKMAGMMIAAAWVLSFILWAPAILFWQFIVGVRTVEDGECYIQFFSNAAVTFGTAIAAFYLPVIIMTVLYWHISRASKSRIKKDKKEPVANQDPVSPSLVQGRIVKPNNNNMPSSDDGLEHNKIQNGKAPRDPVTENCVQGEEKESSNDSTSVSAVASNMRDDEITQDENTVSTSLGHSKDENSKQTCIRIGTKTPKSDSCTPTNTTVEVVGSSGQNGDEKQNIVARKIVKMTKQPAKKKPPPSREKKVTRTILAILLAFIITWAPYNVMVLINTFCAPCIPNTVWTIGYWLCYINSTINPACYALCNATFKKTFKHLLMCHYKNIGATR
Sequence of Beta-3 adrenergic receptor (Homo sapiens) (P13945 whole entry, looked up): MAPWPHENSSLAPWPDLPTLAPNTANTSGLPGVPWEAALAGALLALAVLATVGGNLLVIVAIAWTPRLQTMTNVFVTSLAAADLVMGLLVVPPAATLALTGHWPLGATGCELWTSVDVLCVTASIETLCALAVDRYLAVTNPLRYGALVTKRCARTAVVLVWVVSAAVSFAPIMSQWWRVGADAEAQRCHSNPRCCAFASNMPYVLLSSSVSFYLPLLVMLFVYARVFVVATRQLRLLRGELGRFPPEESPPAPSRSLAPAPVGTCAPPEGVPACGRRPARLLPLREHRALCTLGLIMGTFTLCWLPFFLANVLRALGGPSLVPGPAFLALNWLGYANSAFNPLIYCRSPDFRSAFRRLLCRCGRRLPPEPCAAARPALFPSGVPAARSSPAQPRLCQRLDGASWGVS
Sequence of Alpha-1A adrenergic receptor (Homo sapiens) (P35348 whole entry): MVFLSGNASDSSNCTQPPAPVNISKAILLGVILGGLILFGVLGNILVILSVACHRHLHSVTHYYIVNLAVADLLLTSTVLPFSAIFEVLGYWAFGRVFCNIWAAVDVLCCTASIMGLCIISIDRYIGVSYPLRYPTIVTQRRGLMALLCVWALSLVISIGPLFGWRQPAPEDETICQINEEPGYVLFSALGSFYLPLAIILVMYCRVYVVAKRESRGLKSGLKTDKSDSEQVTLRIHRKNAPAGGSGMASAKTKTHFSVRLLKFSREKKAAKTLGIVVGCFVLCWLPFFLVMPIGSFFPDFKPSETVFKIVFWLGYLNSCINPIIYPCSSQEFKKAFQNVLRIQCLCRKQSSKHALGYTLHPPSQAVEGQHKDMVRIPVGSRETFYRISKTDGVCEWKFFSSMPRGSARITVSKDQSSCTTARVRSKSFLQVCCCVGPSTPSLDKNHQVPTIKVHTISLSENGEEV
Sequence of Type-1 angiotensin II receptor (Homo sapiens) (P30556 whole entry): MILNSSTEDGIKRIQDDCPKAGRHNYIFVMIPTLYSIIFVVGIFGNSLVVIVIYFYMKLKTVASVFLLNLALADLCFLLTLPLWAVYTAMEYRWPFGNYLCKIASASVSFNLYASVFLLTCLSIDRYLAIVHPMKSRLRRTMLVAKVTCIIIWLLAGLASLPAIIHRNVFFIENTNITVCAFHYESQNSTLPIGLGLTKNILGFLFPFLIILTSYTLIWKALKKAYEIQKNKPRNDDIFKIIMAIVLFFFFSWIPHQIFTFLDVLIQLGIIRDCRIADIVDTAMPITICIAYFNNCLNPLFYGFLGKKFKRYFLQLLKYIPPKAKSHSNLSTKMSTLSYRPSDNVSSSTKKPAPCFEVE
Sequence of Beta-1 adrenergic receptor (Homo sapiens) (P08588 whole entry, looked up): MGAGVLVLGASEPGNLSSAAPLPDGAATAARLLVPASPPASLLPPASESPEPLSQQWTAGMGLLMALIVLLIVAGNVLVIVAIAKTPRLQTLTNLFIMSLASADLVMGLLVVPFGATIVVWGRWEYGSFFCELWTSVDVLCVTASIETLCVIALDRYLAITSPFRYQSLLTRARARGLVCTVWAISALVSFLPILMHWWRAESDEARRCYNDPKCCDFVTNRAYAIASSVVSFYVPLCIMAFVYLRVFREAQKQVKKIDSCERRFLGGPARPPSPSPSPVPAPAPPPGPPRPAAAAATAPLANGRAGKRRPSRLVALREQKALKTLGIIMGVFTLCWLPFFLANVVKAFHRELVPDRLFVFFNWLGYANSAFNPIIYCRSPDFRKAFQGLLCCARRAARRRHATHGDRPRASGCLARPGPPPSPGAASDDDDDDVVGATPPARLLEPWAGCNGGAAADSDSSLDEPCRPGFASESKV
Sequence of Pituitary adenylate cyclase-activating polypeptide type I receptor (Homo sapiens) (P41586 21-468 limits assumed): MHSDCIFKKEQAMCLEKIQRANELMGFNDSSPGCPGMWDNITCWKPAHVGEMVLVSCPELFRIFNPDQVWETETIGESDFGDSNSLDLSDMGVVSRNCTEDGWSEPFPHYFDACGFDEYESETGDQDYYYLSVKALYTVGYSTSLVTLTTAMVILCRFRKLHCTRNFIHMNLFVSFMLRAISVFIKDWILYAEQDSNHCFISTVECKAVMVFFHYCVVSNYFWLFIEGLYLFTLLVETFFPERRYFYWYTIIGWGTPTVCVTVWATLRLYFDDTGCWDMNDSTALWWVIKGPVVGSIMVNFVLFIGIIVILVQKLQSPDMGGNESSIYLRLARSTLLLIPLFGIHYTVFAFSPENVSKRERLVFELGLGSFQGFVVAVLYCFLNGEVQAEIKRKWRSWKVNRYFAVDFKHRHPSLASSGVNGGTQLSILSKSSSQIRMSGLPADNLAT
Sequence of G-protein coupled receptor 15 (Homo sapiens) (P49685 whole entry): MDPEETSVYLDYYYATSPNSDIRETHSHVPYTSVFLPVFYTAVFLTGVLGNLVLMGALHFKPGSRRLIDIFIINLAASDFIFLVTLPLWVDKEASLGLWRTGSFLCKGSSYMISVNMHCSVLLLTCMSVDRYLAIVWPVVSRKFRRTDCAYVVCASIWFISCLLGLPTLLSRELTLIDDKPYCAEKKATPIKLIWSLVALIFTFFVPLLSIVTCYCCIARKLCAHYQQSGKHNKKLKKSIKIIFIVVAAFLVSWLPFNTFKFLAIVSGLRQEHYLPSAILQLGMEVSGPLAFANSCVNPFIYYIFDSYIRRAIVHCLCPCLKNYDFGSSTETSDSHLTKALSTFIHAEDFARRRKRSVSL
Sequence of Gastrin-releasing peptide receptor (Homo sapiens) (P30550 whole entry, looked up): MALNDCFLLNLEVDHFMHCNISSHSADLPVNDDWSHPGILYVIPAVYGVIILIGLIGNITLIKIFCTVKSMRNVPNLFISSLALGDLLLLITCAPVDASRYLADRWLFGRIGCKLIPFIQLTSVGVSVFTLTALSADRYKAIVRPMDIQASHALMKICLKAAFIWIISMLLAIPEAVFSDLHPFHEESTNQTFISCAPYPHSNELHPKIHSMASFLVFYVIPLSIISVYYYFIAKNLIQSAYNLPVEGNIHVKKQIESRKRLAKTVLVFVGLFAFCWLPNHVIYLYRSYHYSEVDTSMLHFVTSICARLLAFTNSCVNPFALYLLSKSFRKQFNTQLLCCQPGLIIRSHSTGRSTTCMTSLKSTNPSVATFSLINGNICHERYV
Sequence of Glucose-dependent insulinotropic receptor (Homo sapiens) (Q8TDV5 whole entry): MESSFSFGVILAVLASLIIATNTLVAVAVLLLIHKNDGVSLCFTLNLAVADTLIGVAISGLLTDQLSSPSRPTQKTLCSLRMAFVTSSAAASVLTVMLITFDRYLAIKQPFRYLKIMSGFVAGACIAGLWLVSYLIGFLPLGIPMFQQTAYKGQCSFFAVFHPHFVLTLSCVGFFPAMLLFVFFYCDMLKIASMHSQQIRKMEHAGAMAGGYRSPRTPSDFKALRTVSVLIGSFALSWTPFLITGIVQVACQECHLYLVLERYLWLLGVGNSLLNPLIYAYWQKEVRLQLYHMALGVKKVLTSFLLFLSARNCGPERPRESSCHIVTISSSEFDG
Sequence of 5-hydroxytryptamine receptor 1A (Homo sapiens) (P08908 whole entry): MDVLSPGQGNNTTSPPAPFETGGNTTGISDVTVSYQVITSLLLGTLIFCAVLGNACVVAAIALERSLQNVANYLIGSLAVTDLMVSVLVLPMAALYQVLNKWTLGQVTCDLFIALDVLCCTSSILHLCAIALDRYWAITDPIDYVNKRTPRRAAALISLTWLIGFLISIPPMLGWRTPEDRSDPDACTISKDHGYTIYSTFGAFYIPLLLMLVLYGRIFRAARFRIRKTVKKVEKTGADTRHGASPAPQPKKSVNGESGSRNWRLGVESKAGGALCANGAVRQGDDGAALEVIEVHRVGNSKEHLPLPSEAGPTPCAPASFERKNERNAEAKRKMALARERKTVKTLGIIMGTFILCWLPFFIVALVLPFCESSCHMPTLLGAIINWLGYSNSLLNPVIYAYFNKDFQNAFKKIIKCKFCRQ
Sequence of Prosaposin receptor GPR37 (Homo sapiens) (O15354 whole entry): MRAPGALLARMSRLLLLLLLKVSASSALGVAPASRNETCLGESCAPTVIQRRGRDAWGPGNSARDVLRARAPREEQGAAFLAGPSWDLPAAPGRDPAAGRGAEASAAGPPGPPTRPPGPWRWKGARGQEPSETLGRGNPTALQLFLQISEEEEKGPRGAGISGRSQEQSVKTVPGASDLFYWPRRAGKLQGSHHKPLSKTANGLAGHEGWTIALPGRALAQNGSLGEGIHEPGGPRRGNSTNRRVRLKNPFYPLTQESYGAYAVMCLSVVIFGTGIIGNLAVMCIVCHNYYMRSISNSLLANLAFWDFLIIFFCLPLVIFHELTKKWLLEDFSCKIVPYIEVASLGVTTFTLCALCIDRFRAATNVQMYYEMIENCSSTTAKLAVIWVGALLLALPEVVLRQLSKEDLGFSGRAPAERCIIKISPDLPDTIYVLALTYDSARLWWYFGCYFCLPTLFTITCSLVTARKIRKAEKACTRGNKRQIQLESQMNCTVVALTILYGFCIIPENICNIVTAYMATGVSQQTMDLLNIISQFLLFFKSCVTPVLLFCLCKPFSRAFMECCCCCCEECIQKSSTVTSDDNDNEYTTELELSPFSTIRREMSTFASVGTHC

Which results are given for `CN1CC[C@]23c4c5ccc(O)c4O[C@H]2[C@@H](O)C=C[C@H]3[C@H]1C5` [MORPHINE]?
EC50 ([1]; read-out: EC50): 7 µM; Activity [2]: Active; Activity [3]: Active; Activity [4]: inactive; EC50 ([5]; read-out: EC50): 6.4 µM; EC50 ([5]; read-out: pEC50 (converted)): 6.17 µM; Activity (HTLA [6]): Active; Activity (HTLA [7]): inactive; Activity [8]: inactive

For `CN(C)[C@@H]1CCN(c2cc(-c3ccccc3)nc3ccnn23)C1` [(R)-ZINC-3573], which Activity [9] is on record?
The Activity was “inactive”.

And the EC50 ([1]; read-out: EC50)?
The EC50 was 1 µM.

What about the Activity [2] of the same compound?
Its Activity is “Active”.

And the Activity [10]?
The Activity was “inactive”.

And the Activity [11]?
The Activity was “inactive”.

What about the EC50 ([5]; read-out: EC50) of the same compound?
Its EC50 is 0.74 µM.

What about the Activity [12] of the same compound?
The Activity was “inactive”.

What about the Activity [13] of the same compound?
Its Activity is “inactive”.

What about the Activity [14] of the same compound?
The Activity was “inactive”.

What about the Activity [15] of the same compound?
The Activity was “inactive”.

And the Activity [16]?
The Activity was “inactive”.

What about the Activity [17] of the same compound?
Its Activity is “inactive”.

And the Activity [18]?
Its Activity is “inactive”.

What about the Activity [19] of the same compound?
The Activity was “inactive”.

And the Activity [20]?
Its Activity is “inactive”.

And the Activity [21]?
Its Activity is “inactive”.

And the Activity [22]?
The Activity was “inactive”.

What about the Activity [23] of the same compound?
The Activity was “inactive”.

What about the Activity [24] of the same compound?
Its Activity is “inactive”.

What about the Activity [25] of the same compound?
Its Activity is “inactive”.

What about the Activity [26] of the same compound?
Its Activity is “inactive”.

And the Activity [27]?
The Activity was “inactive”.

What about the Activity [28] of the same compound?
Its Activity is “inactive”.

What about the Activity [29] of the same compound?
Its Activity is “inactive”.

With `CN1CC[C@@]23CCCC[C@@H]2[C@@H]1Cc1ccc(O)cc13` [DEXTRORPHAN] as the compound, how does the EC50 ([1]; read-out: EC50) read?
The EC50 was 6 µM.

What about the EC50 ([1]; read-out: pEC50 (converted)) of the same compound?
The EC50 was 3.89 µM.

What about the EC50 ([5]; read-out: EC50) of the same compound?
Its EC50 is 4.3 µM.

And the EC50 ([5]; read-out: pEC50 (converted))?
The EC50 was 4.17 µM.

What about the Activity (HTLA [6]) of the same compound?
Its Activity is “Active”.

What about the Activity (HTLA [7]) of the same compound?
Its Activity is “inactive”.

What about the Activity [30] of the same compound?
Its Activity is “inactive”.

And the Activity [31]?
Its Activity is “Active”.

What does the source list for `CC[C@H](C)[C@H](N)C(=O)N[C@@H](CC(N)=O)C(=O)N[C@@H](CC(C)C)C(=O)N[C@@H](CCCCN)C(=O)N[C@@H](C)C(=O)N[C@@H](CC(C)C)C(=O)N[C@@H](C)C(=O)N[C@@H](C)C(=O)N[C@@H](CC(C)C)C(=O)N[C@@H](C)C(=O)N[C@@H](CCCCN)C(=O)N[C@@H](CCCCN)C(=O)N[C@H](C(=O)N[C@@H](CC(C)C)C(N)=O)[C@@H](C)CC`?
EC50 ([1]; read-out: pEC50 (converted)): 11.7 µM; EC50 ([5]; read-out: pEC50 (converted)): > 31.6 µM; Activity [32]: Active
